ChEMBL document CHEMBL4190330, “Discovery of Potent and Selective A2A Antagonists with Efficacy in Animal Models of Parkinson's Disease and Depression” (ACS Med Chem Lett, 2017)

Molecular target: T1, Adenosine receptor A2a (Homo sapiens, UniProt P29274)
Assay: Displacement of [3H]ZM241385 from human A2A receptor expressed in HEK293 cell membranes after 90 mins radioligand binding assay
Procedure, shortened: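 Membranes from HEK-293 cells overexpressing the relevant human adenosine receptor subtype; all points in triplicate; Ki derived from 8-concentration IC50 curves.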

T1 sequence (P29274 whole entry): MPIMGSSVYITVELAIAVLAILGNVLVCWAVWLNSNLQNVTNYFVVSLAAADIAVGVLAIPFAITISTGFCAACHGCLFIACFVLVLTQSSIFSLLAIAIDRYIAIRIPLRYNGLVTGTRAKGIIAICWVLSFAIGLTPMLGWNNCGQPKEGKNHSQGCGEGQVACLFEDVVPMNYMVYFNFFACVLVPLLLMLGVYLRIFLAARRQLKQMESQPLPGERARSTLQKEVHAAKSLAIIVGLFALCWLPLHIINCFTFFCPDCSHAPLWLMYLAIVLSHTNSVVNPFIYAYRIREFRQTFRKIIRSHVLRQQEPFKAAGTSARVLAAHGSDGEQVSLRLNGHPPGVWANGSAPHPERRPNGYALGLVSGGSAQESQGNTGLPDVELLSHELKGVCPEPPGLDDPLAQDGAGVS

Structure (SMILES) | Ki [nM]
COCCOc1c(F)cc(N2CCN(CCn3c(=O)n(C)c4c3nc(N)n3nc(-c5ccco5)nc43)CC2)cc1F | 0.6
Cn1c(=O)n(CCN2CCN(c3ccc(F)cc3F)CC2)c2nc(N)n3nc(-c4ccco4)nc3c21 | 1
Cc1nc2cc(N3CCN(CCn4c(=O)n(C)c5c4nc(N)n4nc(-c6ccco6)nc54)CC3)c(F)cc2o1 | 0.4
Cn1c(=O)n(CCN2CCN(c3ccc(OCCOC4CC4)cc3)CC2)c2nc(N)n3nc(-c4ccco4)nc3c21 | 2
COCCOc1ccc(N2CCN(CCn3c(=O)n(C)c4c3nc(N)n3nc(-c5nccs5)nc43)CC2)cc1 | 6.4
COCC(C)Oc1ccc(N2CCN(CCn3c(=O)n(C)c4c3nc(N)n3nc(-c5ccco5)nc43)CC2)cc1 (stereo unspecified) | 0.4

Second part, the molecule after the results:

Ki [nM] | Structure (SMILES)
4.5 | COc1ccc(N2CCN(CCn3c(=O)n(C)c4c3nc(N)n3nc(-c5ccco5)nc43)CC2)cn1
0.3 | Cn1c(=O)n(CCN2CCN(c3ccc(OC4CC4)cc3)CC2)c2nc(N)n3nc(-c4ccco4)nc3c21
0.2 | Cn1c(=O)n(CCN2CCN(c3ccc(OC4CCOC4)cc3)CC2)c2nc(N)n3nc(-c4ccco4)nc3c21 (stereo unspecified)
0.5 | COCC(C)(C)Oc1ccc(N2CCN(CCn3c(=O)n(C)c4c3nc(N)n3nc(-c5ccco5)nc43)CC2)cc1
0.5 | Cn1c(=O)n(CCN2CCN(c3ccc(C#N)c(F)c3)CC2)c2nc(N)n3nc(-c4ccco4)nc3c21
1.2 | Cn1c(=O)n(CCN2CCN(c3nc(C(F)(F)F)cs3)CC2)c2nc(N)n3nc(-c4ccco4)nc3c21

Molecular target: Adenosine receptor A2a (Rattus norvegicus, UniProt P30543)
Assay: Antagonist activity at rat A2A receptor assessed as reduction in CGS-21680-induced cAMP level pretreated for 15 mins followed by CGS-21680 addition measured after 30 mins by HTRF assay
Format: functional
Procedure, shortened: (§1)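 HTRF-based cAMP functional assay; each compound tested at 12 concentrations, every point in triplicate; Ki given as mean of two independent experiments (n=2).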

Sequence of Adenosine receptor A2a (Rattus norvegicus, UniProt P30543) (P30543 whole entry): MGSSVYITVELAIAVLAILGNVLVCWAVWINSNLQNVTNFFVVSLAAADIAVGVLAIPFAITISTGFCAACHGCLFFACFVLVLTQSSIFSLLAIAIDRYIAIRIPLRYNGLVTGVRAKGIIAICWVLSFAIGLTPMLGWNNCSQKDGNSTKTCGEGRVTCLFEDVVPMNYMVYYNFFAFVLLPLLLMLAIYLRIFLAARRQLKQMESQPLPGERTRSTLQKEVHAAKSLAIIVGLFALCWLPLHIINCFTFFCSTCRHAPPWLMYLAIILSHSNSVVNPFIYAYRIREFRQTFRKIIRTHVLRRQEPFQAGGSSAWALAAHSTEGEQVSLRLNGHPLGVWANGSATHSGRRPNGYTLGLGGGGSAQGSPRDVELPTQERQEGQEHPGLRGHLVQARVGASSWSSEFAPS

Ki [nM] | Structure (SMILES)
0.05 | Cc1nc2cc(N3CCN(CCn4c(=O)n(C)c5c4nc(N)n4nc(-c6ccco6)nc54)CC3)c(F)cc2o1
11.1 | COCCOc1ccc(N2CCN(CCn3c(=O)n(C)c4c3nc(N)n3nc(-c5nccs5)nc43)CC2)cc1
0.42 | COCC(C)Oc1ccc(N2CCN(CCn3c(=O)n(C)c4c3nc(N)n3nc(-c5ccco5)nc43)CC2)cc1 (stereo unspecified)
0.72 | COCC(C)(C)Oc1ccc(N2CCN(CCn3c(=O)n(C)c4c3nc(N)n3nc(-c5ccco5)nc43)CC2)cc1

Molecular target: T1, Adenosine receptor A2a
Assay: Antagonist activity at human A2A receptor expressed in HEK293 cell membranes assessed as reduction in CGS-21680-induced cAMP level pretreated for 15 mins followed by CGS-21680 addition measured after 30 mins by HTRF assay
Format: functional, cell-based
Procedure, shortened: as §1

Structure (SMILES) | Ki [nM]
Cn1c(=O)n(CCN2CCN(c3ccc(F)cc3F)CC2)c2nc(N)n3nc(-c4ccco4)nc3c21 | 0.07
Cc1nc2cc(N3CCN(CCn4c(=O)n(C)c5c4nc(N)n4nc(-c6ccco6)nc54)CC3)c(F)cc2o1 | 0.15
COCCOc1ccc(N2CCN(CCn3c(=O)n(C)c4c3nc(N)n3nc(-c5nccs5)nc43)CC2)cc1 | 1.2
COCC(C)Oc1ccc(N2CCN(CCn3c(=O)n(C)c4c3nc(N)n3nc(-c5ccco5)nc43)CC2)cc1 (stereo unspecified) | 1.5

Now from value to molecule:

Ki [nM] | Structure (SMILES)
0.25 | Cn1c(=O)n(CCN2CCN(c3ccc(OC4CC4)cc3)CC2)c2nc(N)n3nc(-c4ccco4)nc3c21
0.22 | Cn1c(=O)n(CCN2CCN(c3ccc(OC4CCOC4)cc3)CC2)c2nc(N)n3nc(-c4ccco4)nc3c21 (stereo unspecified)
2.1 | COCC(C)(C)Oc1ccc(N2CCN(CCn3c(=O)n(C)c4c3nc(N)n3nc(-c5ccco5)nc43)CC2)cc1
0.4 | Cn1c(=O)n(CCN2CCN(c3ccc(C#N)c(F)c3)CC2)c2nc(N)n3nc(-c4ccco4)nc3c21
0.9 | Cn1c(=O)n(CCN2CCN(c3nc(C(F)(F)F)cs3)CC2)c2nc(N)n3nc(-c4ccco4)nc3c21

Tested on: not listed separately
Assay: Metabolic stability in human liver microsomes
Format: ADME, microsome

Structure (SMILES) | Stability
COCCOc1c(F)cc(N2CCN(CCn3c(=O)n(C)c4c3nc(N)n3nc(-c5ccco5)nc43)CC2)cc1F | Stable
Cn1c(=O)n(CCN2CCN(c3ccc(F)cc3F)CC2)c2nc(N)n3nc(-c4ccco4)nc3c21 | Stable
Cc1nc2cc(N3CCN(CCn4c(=O)n(C)c5c4nc(N)n4nc(-c6ccco6)nc54)CC3)c(F)cc2o1 | Stable
Cn1c(=O)n(CCN2CCN(c3ccc(OCCOC4CC4)cc3)CC2)c2nc(N)n3nc(-c4ccco4)nc3c21 | Stable
COCCOc1ccc(N2CCN(CCn3c(=O)n(C)c4c3nc(N)n3nc(-c5nccs5)nc43)CC2)cc1 | Stable
COCC(C)Oc1ccc(N2CCN(CCn3c(=O)n(C)c4c3nc(N)n3nc(-c5ccco5)nc43)CC2)cc1 (stereo unspecified) | Stable

Now from value to molecule:

Stability | Structure (SMILES)
Stable | COc1ccc(N2CCN(CCn3c(=O)n(C)c4c3nc(N)n3nc(-c5ccco5)nc43)CC2)cn1
Stable | Cn1c(=O)n(CCN2CCN(c3ccc(OC4CC4)cc3)CC2)c2nc(N)n3nc(-c4ccco4)nc3c21
Stable | Cn1c(=O)n(CCN2CCN(c3ccc(OC4CCOC4)cc3)CC2)c2nc(N)n3nc(-c4ccco4)nc3c21 (stereo unspecified)
Stable | COCC(C)(C)Oc1ccc(N2CCN(CCn3c(=O)n(C)c4c3nc(N)n3nc(-c5ccco5)nc43)CC2)cc1
Stable | Cn1c(=O)n(CCN2CCN(c3ccc(C#N)c(F)c3)CC2)c2nc(N)n3nc(-c4ccco4)nc3c21
Stable | Cn1c(=O)n(CCN2CCN(c3nc(C(F)(F)F)cs3)CC2)c2nc(N)n3nc(-c4ccco4)nc3c21

Molecular target: T2, Adenosine receptor A1 (Homo sapiens) (UniProt P30542)
T2 sequence (whole entry): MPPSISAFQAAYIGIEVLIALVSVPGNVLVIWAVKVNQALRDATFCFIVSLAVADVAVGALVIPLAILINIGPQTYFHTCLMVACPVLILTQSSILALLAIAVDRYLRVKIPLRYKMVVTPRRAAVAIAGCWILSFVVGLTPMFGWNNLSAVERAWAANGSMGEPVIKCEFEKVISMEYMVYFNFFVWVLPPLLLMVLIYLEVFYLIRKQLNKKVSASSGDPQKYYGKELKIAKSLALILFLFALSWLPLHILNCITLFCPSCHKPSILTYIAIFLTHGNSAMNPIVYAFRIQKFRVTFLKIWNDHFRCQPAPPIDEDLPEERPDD
Assay: Displacement of [3H]-DPCPX from human A1 receptor expressed in HEK293 cell membranes at 1 uM after 90 mins radioligand binding assay relative to control

Structure (SMILES) | inhibition [%]
COCCOc1c(F)cc(N2CCN(CCn3c(=O)n(C)c4c3nc(N)n3nc(-c5ccco5)nc43)CC2)cc1F | 65
Cn1c(=O)n(CCN2CCN(c3ccc(F)cc3F)CC2)c2nc(N)n3nc(-c4ccco4)nc3c21 | 32
Cc1nc2cc(N3CCN(CCn4c(=O)n(C)c5c4nc(N)n4nc(-c6ccco6)nc54)CC3)c(F)cc2o1 | 48
Cn1c(=O)n(CCN2CCN(c3ccc(OCCOC4CC4)cc3)CC2)c2nc(N)n3nc(-c4ccco4)nc3c21 | 66
COCCOc1ccc(N2CCN(CCn3c(=O)n(C)c4c3nc(N)n3nc(-c5nccs5)nc43)CC2)cc1 | 19
COCC(C)Oc1ccc(N2CCN(CCn3c(=O)n(C)c4c3nc(N)n3nc(-c5ccco5)nc43)CC2)cc1 (stereo unspecified) | 56

Results, then the molecule that gave them:

inhibition [%] | Structure (SMILES)
61 | COc1ccc(N2CCN(CCn3c(=O)n(C)c4c3nc(N)n3nc(-c5ccco5)nc43)CC2)cn1
50 | Cn1c(=O)n(CCN2CCN(c3ccc(OC4CC4)cc3)CC2)c2nc(N)n3nc(-c4ccco4)nc3c21
49 | Cn1c(=O)n(CCN2CCN(c3ccc(OC4CCOC4)cc3)CC2)c2nc(N)n3nc(-c4ccco4)nc3c21 (stereo unspecified)
36 | COCC(C)(C)Oc1ccc(N2CCN(CCn3c(=O)n(C)c4c3nc(N)n3nc(-c5ccco5)nc43)CC2)cc1
50 | Cn1c(=O)n(CCN2CCN(c3ccc(C#N)c(F)c3)CC2)c2nc(N)n3nc(-c4ccco4)nc3c21
58 | Cn1c(=O)n(CCN2CCN(c3nc(C(F)(F)F)cs3)CC2)c2nc(N)n3nc(-c4ccco4)nc3c21

Tested on: not listed separately
Assay: Metabolic stability in rat liver microsomes
Format: ADME, microsome

Structure (SMILES) | Stability
COCCOc1c(F)cc(N2CCN(CCn3c(=O)n(C)c4c3nc(N)n3nc(-c5ccco5)nc43)CC2)cc1F | Stable
Cn1c(=O)n(CCN2CCN(c3ccc(F)cc3F)CC2)c2nc(N)n3nc(-c4ccco4)nc3c21 | Stable
Cc1nc2cc(N3CCN(CCn4c(=O)n(C)c5c4nc(N)n4nc(-c6ccco6)nc54)CC3)c(F)cc2o1 | Stable
Cn1c(=O)n(CCN2CCN(c3ccc(OCCOC4CC4)cc3)CC2)c2nc(N)n3nc(-c4ccco4)nc3c21 | Stable
COCCOc1ccc(N2CCN(CCn3c(=O)n(C)c4c3nc(N)n3nc(-c5nccs5)nc43)CC2)cc1 | Stable
COCC(C)Oc1ccc(N2CCN(CCn3c(=O)n(C)c4c3nc(N)n3nc(-c5ccco5)nc43)CC2)cc1 (stereo unspecified) | Stable

The remaining lines, values ahead:

Stability | Structure (SMILES)
Stable | COc1ccc(N2CCN(CCn3c(=O)n(C)c4c3nc(N)n3nc(-c5ccco5)nc43)CC2)cn1
Stable | Cn1c(=O)n(CCN2CCN(c3ccc(OC4CC4)cc3)CC2)c2nc(N)n3nc(-c4ccco4)nc3c21
Stable | Cn1c(=O)n(CCN2CCN(c3ccc(OC4CCOC4)cc3)CC2)c2nc(N)n3nc(-c4ccco4)nc3c21 (stereo unspecified)
Stable | COCC(C)(C)Oc1ccc(N2CCN(CCn3c(=O)n(C)c4c3nc(N)n3nc(-c5ccco5)nc43)CC2)cc1
Stable | Cn1c(=O)n(CCN2CCN(c3ccc(C#N)c(F)c3)CC2)c2nc(N)n3nc(-c4ccco4)nc3c21
Stable | Cn1c(=O)n(CCN2CCN(c3nc(C(F)(F)F)cs3)CC2)c2nc(N)n3nc(-c4ccco4)nc3c21
